How the values were obtained:
Rattus norvegicus [1] = assay: Change in heart rate after 48 hours of dosing was measured in conscious normotensive male rats at a dose of 5 mg/kg administered intraperitoneally in 5 rats; format: functional; settings: route intraperitoneal
In short: (§1)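 Heart rate was recorded electronically through the blood-pressure recorder during tail-cuff measurement in conscious normotensive male rats (250–300 g), restrained in Plexiglass tubes at 37 °C. Dosing was intraperitoneal, and change from the pre-dose rate was followed to 48 h.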

Rattus norvegicus [2] = assay: Change in blood pressure after 3 hours of dosing was measured in conscious normotensive male rats at a dose of 5 mg/kg administered intraperitoneally in 5 rats; format: functional; settings: route intraperitoneal
In short: (§2)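 Conscious normotensive male rats (250–300 g) were restrained in Plexiglass tubes kept at 37 °C. Systolic pressure was read indirectly at the tail root using a tail cuff and a sphygmomanometer with a crystal-microphone pulse pick-up. Dosing was intraperitoneal, and change from the pre-dose value was followed to 48 h.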

Rattus norvegicus [3] = assay: Change in heart rate after 18 hours of dosing was measured in conscious normotensive male rats at a dose of 5 mg/kg administered intraperitoneally in 5 rats; format: functional; settings: route intraperitoneal; in short: as §1
Rattus norvegicus [4] = assay: Change in heart rate after 3 hours of dosing was measured in conscious normotensive male rats at a dose of 5 mg/kg administered intraperitoneally in 5 rats; format: functional; settings: route intraperitoneal; in short: as §1
Mus musculus [5] = species: Mus musculus; assay: Compound was evaluated for its lack of depresant effect on the CNS as measured by the forced coordinated motor activity on 10 mice; format: functional
Rattus norvegicus [6] = assay: Change in blood pressure after 18 hours of dosing was measured in conscious normotensive male rats at a dose of 5 mg/kg administered intraperitoneally in 5 rats; format: functional; settings: route intraperitoneal; in short: as §2
Rattus norvegicus [7] = assay: Change in heart rate after 12 hours of dosing was measured in conscious normotensive male rats at a dose of 5 mg/kg administered intraperitoneally in 5 rats; format: functional; settings: route intraperitoneal; in short: as §1
Rattus norvegicus [8] = assay: Change in blood pressure after 12 hours of dosing was measured in conscious normotensive male rats at a dose of 5 mg/kg administered intraperitoneally in 5 rats; format: functional; settings: route intraperitoneal; in short: as §2
[9] = Ratio of performance time under the effect and corresponding control performance time; format: functional
In short: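 Female mice (20–25 g), in groups of 10, were trained on a 3 cm rod at 15 rpm and tested 6 h after intraperitoneal dosing. The activity ratio is the group performance time under drug divided by the control group performance time.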

Rattus norvegicus [10] = assay: Change in blood pressure after 48 hours of dosing was measured in conscious normotensive male rats at a dose of 5 mg/kg administered intraperitoneally in 5 rats; format: functional; settings: route intraperitoneal; in short: as §2
Rattus norvegicus [11] = assay: Heart rate was measured prior to dosing in conscious normotensive male rats at a dose of 5 mg/kg administered intraperitoneally in 5 rats; format: functional; settings: route intraperitoneal; in short: as §1
Rattus norvegicus [12] = assay: Change in heart rate after 24 hours of dosing was measured in conscious normotensive male rats at a dose of 5 mg/kg administered intraperitoneally in 5 rats; format: functional; settings: route intraperitoneal; in short: as §1
Rattus norvegicus [13] = assay: Change in blood pressure after 6 hours of dosing was measured in conscious normotensive male rats at a dose of 5 mg/kg administered intraperitoneally in 5 rats; format: functional; settings: route intraperitoneal; in short: as §2
Rattus norvegicus [14] = assay: Change in blood pressure after 24 hours of dosing was measured in conscious normotensive male rats at a dose of 5 mg/kg administered intraperitoneally in 5 rats; format: functional; settings: route intraperitoneal; in short: as §2
Rattus norvegicus [15] = assay: Systolic blood pressure was measured prior to dosing in conscious normotensive male rats at a dose of 5 mg/kg administered intraperitoneally in 5 rats; format: functional; settings: route intraperitoneal; in short: as §2
Rattus norvegicus [16] = assay: Change in heart rate after 6 hours of dosing was measured in conscious normotensive male rats at a dose of 5 mg/kg administered intraperitoneally in 5 rats; format: functional; settings: route intraperitoneal; in short: as §1
Mus musculus [17] = assay: Lack of depressant effect on the CNS as measured by the forced coordinated motor activity on mice was expressed as time elapsed from dosing required to obtain maximum hypotensive or antihypertensive effect; format: functional, Central nervous system

COC(=O)[C@H]1[C@H]2C[C@@H]3c4[nH]c5cc(OC)ccc5c4CCN3C[C@H]2C[C@@H](OC(=O)c2cc(OC)c(OC)c(OC)c2)[C@@H]1OC [RESERPINE]
Change in heart rate (Rattus norvegicus [1]): -10
Change in BP (Rattus norvegicus [2]): -18
Change in heart rate (Rattus norvegicus [3]): -40
Change in heart rate (Rattus norvegicus [4]): -34
Group performance time (Mus musculus [5]): 9 s
Change in BP (Rattus norvegicus [6]): -10
Change in heart rate (Rattus norvegicus [7]): -40
Change in BP (Rattus norvegicus [8]): -16
Activity ratio [9]: < 0.08
Change in BP (Rattus norvegicus [10]): -7
Heart rate (Rattus norvegicus [11]): 364 beats min-1
Change in heart rate (Rattus norvegicus [12]): -32
Change in BP (Rattus norvegicus [13]): -23
Change in BP (Rattus norvegicus [14]): -12
BP (Rattus norvegicus [15]): 117 mmHg
Change in heart rate (Rattus norvegicus [16]): -44
Time (Mus musculus [17]): 6 h
